Active and inactive are the calls of the source. The calls are words filed in the database; no cut-off is given here.

These results are taken from ChEMBL document CHEMBL4406875, “Design, synthesis and biological evaluation of amino acids-oleanolic acid conjugates as influenza virus inhibitors” (Bioorg Med Chem, 2019).

The subject of one data set is MDCK. As to the kind of experiment: Cytotoxicity against dog MDCK cells assessed as cell viability measured at 100 uM after 45 hrs by Celltiter-Glo luminescence assay. Format: cell-based, Canis lupus familiaris. The method, boiled down:
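Viability screen of uninfected MDCK cells at 100 μM compound, read by CellTiter-Glo luminescence with DMSO as negative control; triplicate experiments.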
A general note: Cellular ATP, detected with luciferase, serves as a proxy for viable cell number.

The test system of the next data set is Influenza A virus. Kind of data set: Antiviral activity against Influenza A virus A/WSN/33(H1N1) infected in MDCK cells assessed as inhibition of virus-induced cytopathic effect at 100 uM measured after 45 hrs by CellTiter-Glo luminescence assay. The class given is functional, organism-based. Particulars: A/WSN/1933(H1N1). A digest of the protocol: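 Single-concentration screen at 100 μM in MDCK cells infected with A/WSN/33 under the same conditions: 1% FBS DMEM with 1 μg/mL trypsin, MOI 0.1, 45 h. Cytopathic effect was read by CellTiter-Glo luminescence against a DMSO negative control, from triplicate experiments.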
(In general: Protection from cytopathic effect is a common read-out in antiviral testing.)

Turning to `COC(=O)[C@H](Cc1c[nH]cn1)NC(=O)[C@]12CCC(C)(C)C[C@H]1C1=CC[C@@H]3[C@@]4(C)CC[C@H](O)C(C)(C)[C@@H]4CC[C@@]3(C)[C@]1(C)CC2`, the Activity entry with MDCK is reported as “Toxic”. The inhibition entry with Influenza A virus was “Active”.

On to `COC(=O)[C@H](Cc1c[nH]c2ccccc12)NC(=O)[C@]12CCC(C)(C)C[C@H]1C1=CC[C@@H]3[C@@]4(C)CC[C@H](O)C(C)(C)[C@@H]4CC[C@@]3(C)[C@]1(C)CC2`, for which, in the data set with MDCK, the Activity entry is “Toxic”. Further, in the data set with Influenza A virus, the inhibition result is “Active”.

As for `COC(=O)[C@H](Cc1ccccc1)NC(=O)[C@]12CCC(C)(C)C[C@H]1C1=CC[C@@H]3[C@@]4(C)CC[C@H](O)C(C)(C)[C@@H]4CC[C@@]3(C)[C@]1(C)CC2`, the Activity entry with MDCK is recorded as “Toxic”. In the data set on Influenza A virus, the inhibition entry was “Active”.

Turning to `CC(C)C[C@H](NC(=O)[C@]12CCC(C)(C)C[C@H]1C1=CC[C@@H]3[C@@]4(C)CC[C@H](O)C(C)(C)[C@@H]4CC[C@@]3(C)[C@]1(C)CC2)C(=O)O`, in the data set with MDCK, the Activity result is recorded as “Toxic”. Besides, in the data set on Influenza A virus, the inhibition entry is “Active”.

Take `CC1(C)CC[C@]2(C(=O)N[C@@H](CCC(=O)O)C(=O)O)CC[C@]3(C)C(=CC[C@@H]4[C@@]5(C)CC[C@H](O)C(C)(C)[C@@H]5CC[C@]43C)[C@@H]2C1`: in the data set with MDCK, the Activity entry was “Toxic”. The inhibition result with Influenza A virus is “Active”.

Take `COC(=O)[C@H](C)NC(=O)[C@]12CCC(C)(C)C[C@H]1C1=CC[C@@H]3[C@@]4(C)CC[C@H](O)C(C)(C)[C@@H]4CC[C@@]3(C)[C@]1(C)CC2`: the Activity entry with MDCK is recorded as “Toxic”. Besides, the inhibition result in the data set on Influenza A virus is “Active”.

Turning to `COC(=O)[C@@H](NC(=O)[C@]12CCC(C)(C)C[C@H]1C1=CC[C@@H]3[C@@]4(C)CC[C@H](O)C(C)(C)[C@@H]4CC[C@@]3(C)[C@]1(C)CC2)[C@@H](C)O`, in the data set with MDCK, the Activity result is listed as “Toxic”. Also, the inhibition result in the data set with Influenza A virus was “Active”.

For `COC(=O)[C@@H](NC(=O)[C@]12CCC(C)(C)C[C@H]1C1=CC[C@@H]3[C@@]4(C)CC[C@H](O)C(C)(C)[C@@H]4CC[C@@]3(C)[C@]1(C)CC2)C(C)C`, in the data set on MDCK, the Activity result was “Toxic”. For the same molecule, the inhibition result in the data set on Influenza A virus was “Active”.

In the case of `C[C@@H](O)[C@H](NC(=O)[C@]12CCC(C)(C)C[C@H]1C1=CC[C@@H]3[C@@]4(C)CC[C@H](O)C(C)(C)[C@@H]4CC[C@@]3(C)[C@]1(C)CC2)C(=O)O`, in the data set with MDCK, the Activity result is “Toxic”. Moreover, in the data set with Influenza A virus, the inhibition result was “Active”.

`CC1(C)CC[C@]2(C(=O)N[C@@H](Cc3c[nH]cn3)C(=O)O)CC[C@]3(C)C(=CC[C@@H]4[C@@]5(C)CC[C@H](O)C(C)(C)[C@@H]5CC[C@]43C)[C@@H]2C1`: in the data set with MDCK, the Activity entry was “Toxic”. For the same molecule, the inhibition entry in the data set with Influenza A virus is “Active”.

As to `CC1(C)CC[C@]2(C(=O)N[C@@H](Cc3ccccc3)C(=O)O)CC[C@]3(C)C(=CC[C@@H]4[C@@]5(C)CC[C@H](O)C(C)(C)[C@@H]5CC[C@]43C)[C@@H]2C1`, the Activity entry in the data set with MDCK is listed as “Toxic”. For the same molecule, the inhibition entry in the data set on Influenza A virus was “Active”.

As to `CC(C)[C@H](NC(=O)[C@]12CCC(C)(C)C[C@H]1C1=CC[C@@H]3[C@@]4(C)CC[C@H](O)C(C)(C)[C@@H]4CC[C@@]3(C)[C@]1(C)CC2)C(=O)O`, the Activity entry in the data set with MDCK is “Toxic”. Moreover, the inhibition entry in the data set on Influenza A virus is “Active”.

On to `COC(=O)[C@H](CCCNC(=N)N)NC(=O)[C@]12CCC(C)(C)C[C@H]1C1=CC[C@@H]3[C@@]4(C)CC[C@H](O)C(C)(C)[C@@H]4CC[C@@]3(C)[C@]1(C)CC2`, for which the Activity result with MDCK is listed as “Toxic”. Further, the inhibition entry with Influenza A virus was “Active”.

Consider `C[C@H](NC(=O)[C@]12CCC(C)(C)C[C@H]1C1=CC[C@@H]3[C@@]4(C)CC[C@H](O)C(C)(C)[C@@H]4CC[C@@]3(C)[C@]1(C)CC2)C(=O)O`, for which, in the data set on MDCK, the Activity result is reported as “Toxic”. Also, the inhibition result in the data set with Influenza A virus is “Active”.

Regarding `CC1(C)CC[C@]2(C(=O)N[C@@H](CC(=O)O)C(=O)O)CC[C@]3(C)C(=CC[C@@H]4[C@@]5(C)CC[C@H](O)C(C)(C)[C@@H]5CC[C@]43C)[C@@H]2C1`, in the data set with MDCK, the Activity entry is listed as “Toxic”. Also, the inhibition entry in the data set on Influenza A virus was “Active”.

In the case of `COC(=O)CNC(=O)[C@]12CCC(C)(C)C[C@H]1C1=CC[C@@H]3[C@@]4(C)CC[C@H](O)C(C)(C)[C@@H]4CC[C@@]3(C)[C@]1(C)CC2`, the Activity entry with MDCK is “Toxic”. In addition, the inhibition result in the data set on Influenza A virus was “Active”.

In the case of `COC(=O)[C@H](CO)NC(=O)[C@]12CCC(C)(C)C[C@H]1C1=CC[C@@H]3[C@@]4(C)CC[C@H](O)C(C)(C)[C@@H]4CC[C@@]3(C)[C@]1(C)CC2`, the Activity result with MDCK is on record as “Toxic”. The inhibition result in the data set on Influenza A virus is “Active”.

In the case of `CC1(C)CC[C@]2(C(=O)NCC(=O)O)CC[C@]3(C)C(=CC[C@@H]4[C@@]5(C)CC[C@H](O)C(C)(C)[C@@H]5CC[C@]43C)[C@@H]2C1`, the Activity result in the data set on MDCK is recorded as “Toxic”. For the same molecule, in the data set on Influenza A virus, the inhibition result is “Active”.

`COC(=O)C[C@H](NC(=O)[C@]12CCC(C)(C)C[C@H]1C1=CC[C@@H]3[C@@]4(C)CC[C@H](O)C(C)(C)[C@@H]4CC[C@@]3(C)[C@]1(C)CC2)C(=O)OC`: the Activity entry in the data set with MDCK is listed as “Toxic”. Moreover, in the data set on Influenza A virus, the inhibition entry was “Active”.

Regarding `CC[C@H](C)[C@H](NC(=O)[C@]12CCC(C)(C)C[C@H]1C1=CC[C@@H]3[C@@]4(C)CC[C@H](O)C(C)(C)[C@@H]4CC[C@@]3(C)[C@]1(C)CC2)C(=O)OC`, the Activity result in the data set with MDCK is listed as “Toxic”. Also, the inhibition result in the data set with Influenza A virus was “Active”.

Take `CC1(C)CC[C@]2(C(=O)N[C@@H](CO)C(=O)O)CC[C@]3(C)C(=CC[C@@H]4[C@@]5(C)CC[C@H](O)C(C)(C)[C@@H]5CC[C@]43C)[C@@H]2C1`: the Activity entry with MDCK is recorded as “Toxic”. Also, in the data set with Influenza A virus, the inhibition entry was “Active”.

`COC(=O)[C@H](Cc1ccc(O)cc1)NC(=O)[C@]12CCC(C)(C)C[C@H]1C1=CC[C@@H]3[C@@]4(C)CC[C@H](O)C(C)(C)[C@@H]4CC[C@@]3(C)[C@]1(C)CC2`: the Activity entry in the data set with MDCK is listed as “Toxic”. In the data set on Influenza A virus, the inhibition result was “Active”.

In the case of `CC[C@H](C)[C@H](NC(=O)[C@]12CCC(C)(C)C[C@H]1C1=CC[C@@H]3[C@@]4(C)CC[C@H](O)C(C)(C)[C@@H]4CC[C@@]3(C)[C@]1(C)CC2)C(=O)O`, in the data set with MDCK, the Activity result is “Toxic”. The inhibition entry with Influenza A virus is “Active”.

Consider `CSCC[C@H](NC(=O)[C@]12CCC(C)(C)C[C@H]1C1=CC[C@@H]3[C@@]4(C)CC[C@H](O)C(C)(C)[C@@H]4CC[C@@]3(C)[C@]1(C)CC2)C(=O)O`, for which the Activity entry with MDCK is “Toxic”. The inhibition entry in the data set with Influenza A virus is “Active”.

On to `CC1(C)CC[C@]2(C(=O)N3CCC[C@H]3C(=O)O)CC[C@]3(C)C(=CC[C@@H]4[C@@]5(C)CC[C@H](O)C(C)(C)[C@@H]5CC[C@]43C)[C@@H]2C1`, for which, in the data set on MDCK, the Activity entry is recorded as “Toxic”. The inhibition result in the data set with Influenza A virus was “Active”.

Turning to `CC1(C)CC[C@]2(C(=O)N[C@@H](Cc3c[nH]c4ccccc34)C(=O)O)CC[C@]3(C)C(=CC[C@@H]4[C@@]5(C)CC[C@H](O)C(C)(C)[C@@H]5CC[C@]43C)[C@@H]2C1`, in the data set on MDCK, the Activity entry is reported as “Toxic”. Further, the inhibition entry with Influenza A virus is “Active”.

In the case of `CC1(C)CC[C@]2(C(=O)O)CC[C@]3(C)C(=CC[C@@H]4[C@@]5(C)CC[C@H](O)C(C)(C)[C@@H]5CC[C@]43C)[C@@H]2C1`, the inhibition entry in the data set on Influenza A virus is “Active”.
